Reference: ChEMBL document CHEMBL1157667, “Synthesis of glycyrrhetinic acid derivatives for the treatment of metabolic diseases” (Bioorg Med Chem, 2010)

Tests used:
[1] = molecular target: 11-beta-hydroxysteroid dehydrogenase 1 (Homo sapiens) (UniProt P28845); experiment: Inhibition of human recombinant 11beta-HSD1 expressed in HEK293 cells assessed as conversion of [1,2-3H]cortisone to cortisol at 1 uM after 10 mins by scintillation counting; format: cell-based
Method in brief: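 Lysates of HEK-293 cells (no endogenous 11β-HSD) expressing recombinant human 11β-HSD1. Reduction of [1,2-3H]cortisone to cortisol was run for 10 min at 37 °C with 200 nM cortisone (final) and NADPH as cofactor; solvent ≤0.1%. Reactions were stopped with methanol containing 2 mM unlabeled cortisone and cortisol. Steroids were separated by TLC and counted by scintillation. Three independent experiments.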

[2] = molecular target: 11-beta-hydroxysteroid dehydrogenase 1 (Rattus norvegicus, UniProt P16232); experiment: Inhibition of 11beta-HSD1 in rat liver assessed as cortisone level; format: tissue-based
Sequence of 11-beta-hydroxysteroid dehydrogenase 1 (P16232 whole entry): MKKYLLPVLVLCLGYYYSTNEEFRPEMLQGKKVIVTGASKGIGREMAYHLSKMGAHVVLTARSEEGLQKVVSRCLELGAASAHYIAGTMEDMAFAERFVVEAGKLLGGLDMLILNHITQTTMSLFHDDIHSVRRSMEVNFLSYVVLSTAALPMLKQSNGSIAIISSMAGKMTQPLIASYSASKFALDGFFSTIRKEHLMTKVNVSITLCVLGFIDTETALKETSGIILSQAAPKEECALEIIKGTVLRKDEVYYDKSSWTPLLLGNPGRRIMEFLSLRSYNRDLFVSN

Sequence of 11-beta-hydroxysteroid dehydrogenase 1 (Homo sapiens) (P28845 whole entry, looked up): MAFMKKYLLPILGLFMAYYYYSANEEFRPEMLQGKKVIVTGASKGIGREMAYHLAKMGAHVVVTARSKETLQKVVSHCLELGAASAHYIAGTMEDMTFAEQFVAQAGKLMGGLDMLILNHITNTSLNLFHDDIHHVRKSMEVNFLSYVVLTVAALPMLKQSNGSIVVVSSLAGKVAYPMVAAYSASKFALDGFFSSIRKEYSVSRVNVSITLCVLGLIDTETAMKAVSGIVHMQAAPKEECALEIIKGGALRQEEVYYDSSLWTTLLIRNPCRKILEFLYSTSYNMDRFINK

| inhibition [1] [%] | IC50 [2] [nM] | Structure (SMILES) |
| --- | --- | --- |
| 91.2 |  | CC1(C)[C@@H](O)CC[C@]2(C)[C@H]3C(=O)C=C4[C@@H]5C[C@@](C)(C(=O)O)CC[C@]5(C)CC[C@@]4(C)[C@]3(C)CC[C@@H]12 (stereo in doubt; 1) |
| 19.5 |  | CC1(C)[C@@H](O)CC[C@]2(C)[C@H]3C(=O)C=C4[C@@H]5C[C@@](C)(C(=O)N6CCC(C(=O)O)CC6)CC[C@]5(C)CC[C@@]4(C)[C@]3(C)CC[C@@H]12 |
| 2.7 |  | CC1(C)[C@@H](O)CC[C@]2(C)[C@H]3C(=O)C=C4[C@@H]5C[C@@](C)(C(=O)NCC(=O)O)CC[C@]5(C)CC[C@@]4(C)[C@]3(C)CC[C@@H]12 |
| 47.1 |  | CC(=O)O[C@H]1CC[C@]2(C)[C@H]3C(=O)C=C4[C@@H]5C[C@@](C)(C(=O)O)CC[C@]5(C)CC[C@@]4(C)[C@]3(C)CC[C@H]2C1(C)C |
| 86 |  | CC1(C)[C@@H](OP(=O)(O)O)CC[C@]2(C)[C@H]3C(=O)C=C4[C@@H]5C[C@@](C)(C(=O)O)CC[C@]5(C)CC[C@@]4(C)[C@]3(C)CC[C@@H]12 |
| 90.9 |  | CC(=O)O[C@H]1CC[C@]2(C)[C@H]3C(=O)C=C4[C@@H]5C[C@@](C)(C(=O)NN)CC[C@]5(C)CC[C@@]4(C)[C@]3(C)CC[C@H]2C1(C)C |
| 87.7 |  | CC1(C)[C@@H](OC(=O)CCC(=O)O)CC[C@]2(C)[C@H]3C(=O)C=C4[C@@H]5C[C@@](C)(C(=O)O)CC[C@]5(C)CC[C@@]4(C)[C@]3(C)CC[C@@H]12 |
| 43.3 |  | CC(=O)O[C@H]1CC[C@]2(C)[C@H]3C(=O)C=C4[C@@H]5C[C@@](C)(C=NO)CC[C@]5(C)CC[C@@]4(C)[C@]3(C)CC[C@H]2C1(C)C |
| 2.9 |  | CC1(C)[C@@H](O)CC[C@]2(C)[C@H]3C(=O)C=C4[C@@H]5C[C@@](C)(C(=O)NCCO)CC[C@]5(C)CC[C@@]4(C)[C@]3(C)CC[C@@H]12 |
| 49.7 |  | CC1(C)[C@@H](O)CC[C@]2(C)[C@H]3C(=O)C=C4[C@@H]5C[C@@](C)(C(=O)O)CC[C@]5(C)CC[C@@]4(C)[C@]3(C)CC[C@@H]12 (stereo in doubt; 23) |
| 63.2 |  | CON=C1CC[C@]2(C)[C@H]3C(=O)C=C4[C@@H]5C[C@@](C)(C(=O)O)CC[C@]5(C)CC[C@@]4(C)[C@]3(C)CC[C@H]2C1(C)C |
|  | 90 | CC1(C)[C@@H](O)CC[C@]2(C)[C@H]3C(=O)C=C4[C@@H]5C[C@@](C)(C(=O)O)CC[C@]5(C)CC[C@@]4(C)[C@]3(C)CC[C@@H]12 (stereo in doubt; 1) [ENOXOLONE] |
| 6.2 |  | C=CCNC(=O)[C@@]1(C)CC[C@]2(C)CC[C@]3(C)C(=CC(=O)[C@@H]4[C@@]5(C)CC[C@H](O)C(C)(C)[C@@H]5CC[C@]43C)[C@@H]2C1 |
| 63.2 |  | CC1(C)[C@@H](O[C@H]2O[C@H](C(=O)O)[C@@H](O)[C@H](O)[C@H]2O[C@@H]2O[C@H](C(=O)O)[C@@H](O)[C@H](O)[C@H]2O)CC[C@]2(C)[C@H]3C(=O)C=C4[C@@H]5C[C@@](C)(C(=O)O)CC[C@]5(C)CC[C@@]4(C)[C@]3(C)CC[C@@H]12 |
| 97.4 |  | CC1(C)[C@H](O)CC[C@]2(C)[C@H]3C(=O)C=C4[C@@H]5C[C@@](C)(C(=O)O)CC[C@]5(C)CC[C@@]4(C)[C@]3(C)CC[C@@H]12 |
| 36 |  | CN(C)CCNC(=O)[C@@]1(C)CC[C@]2(C)CC[C@]3(C)C(=CC(=O)[C@@H]4[C@@]5(C)CC[C@H](O)C(C)(C)[C@@H]5CC[C@]43C)[C@@H]2C1 |
| 32.5 |  | CCNC(=O)N(CCCN(C)C)C(=O)[C@@]1(C)CC[C@]2(C)CC[C@]3(C)C(=CC(=O)[C@@H]4[C@@]5(C)CC[C@H](O)C(C)(C)[C@@H]5CC[C@]43C)[C@@H]2C1 |
| 10.1 |  | C#CCNC(=O)[C@@]1(C)CC[C@]2(C)CC[C@]3(C)C(=CC(=O)[C@@H]4[C@@]5(C)CC[C@H](O)C(C)(C)[C@@H]5CC[C@]43C)[C@@H]2C1 |

| Structure (SMILES) | inhibition [1] [%] | IC50 [2] [nM] |
| --- | --- | --- |
| CC1(C)C(=O)CC[C@]2(C)[C@H]3C(=O)C=C4[C@@H]5C[C@@](C)(C(=O)O)CC[C@]5(C)CC[C@@]4(C)[C@]3(C)CC[C@@H]12 | 63.8 |  |
